In the library only some 5.9% were active in any assay of this set; here they are far more common.
Rev-RRE block: inhibitors of HIV-1 Rev-RRE RNA interaction | Rev peptide-RRE RNA binding, FRET | AID 704 | P05866 | actives 0.79% (n = 97,000) | inhibition, % at 8 µM;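 active = inhibition above the screen-wide mean plus 3 SD, cut at about 35% in these data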;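 also: 0% = median DMSO wells and 100% = median Neomycin B control wells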
Target sequence (P05866 whole entry, looked up): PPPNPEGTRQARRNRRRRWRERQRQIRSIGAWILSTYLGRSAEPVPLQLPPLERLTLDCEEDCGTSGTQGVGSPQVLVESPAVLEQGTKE
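assay system = Cy5-tagged RRE RNA duplex with fluorescein-tagged Rev peptide | incubation = 5 + 15 min at 25 °C | also added = labelled Rev peptide | measure = % inhibition of FRET ratio versus controls | benchmarks = DMSO wells as 0% and neomycin B wells as 100% inhibition | measured by = FRET fluorescence readout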
Pyk2 oligo antag: antagonists of human Pyk2 oligomerization; Q14289; Q293 cells, Pyk2 FERM NanoBiT luminescence; hits give low values; z-score (the deposit names both 25 µM and 10 µM); actives 0.83% (n = 99,000);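 active = Z-score of -3 or lower, scaled per plate to the spread of control and sample wells; inactive = z-score above -3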;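 also: negative z-score means lost luminescence so less FERM oligomerization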
Cav3 T inh: human Cav3.2 channel inhibition, primary screen; Cav3.2-expressing cells, Fluo-4 calcium fluorescence FDSS; hits give low values; B-score at 10 µM; actives 4% (n = 100,000); AID 449739;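 active = single-dose well whose peak fluorescence ratio is a statistical outlier from its plate by either plate-standardised score or position-corrected B-score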
hDAT+cocaine: modulates human dopamine transporter uptake under cocaine; LLC-PK1 hDAT cells, [14C]-dopamine uptake with cocaine IC80; actives deviate in either direction; Q01959; actives 1.3% (n = 110,000); B-score at 10 µM;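 active = Z score or B-score, a plate-position-corrected score, falls beyond the plate's 99.7% confidence bounds, in either direction; inactive = both scores lie inside the 99.7% bounds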;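 also: scored against the spread of the other compound wells on the same plate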
Phagocytosis inh: inhibitors of macrophage phagocytosis; inhibition, % at 5 µM; actives 0.07% (n = 110,000); AID 1029; J774A.1 macrophage IgG-bead phagocytosis, imaging;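 active = inhibition above the mean of the plate negative controls plus 5 SD, cut at about 13% in these data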;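 also: phagocytic index as fraction of beads internalized from green versus red external bead signal; plate controls were DMSO negative control for no effect and cytochalasin-D positive control for full effect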
Measles CPE: protection of cells from measles virus | Measles virus-infected cells, CPE protection, absorbance | actives 1.5% (n = 140,000) | protection (pct of control), % at 4 µM; in the data active = protection mostly above about 24%, no sharp cut-off; inactive = mostly below about 26%
Numbers without * were called inactive; x = no result given; [ ] = remark or other dose.

SMILES	Rev-RRE block	Pyk2 oligo antag	Cav3 T inh	hDAT+cocaine	Phagocytosis inh	Measles CPE
COC(=O)C(Cc1ccccc1)NS(=O)(=O)c1ccc(F)cc1Br (configuration not stated)	x	x	-0.2	0.75	x	x
NC(=O)c1sc2nc3c(c(-c4cccs4)c2c1N)CCCCC3	4	0.72	0.14	x	0	61*
Cc1cccc(NC(=S)N(C)C2(c3ccccc3Cl)CCCCC2=O)c1 (configuration not stated)	-1	-1.4	-1.3	-1	33*[artifact]	1
CC1=C(n2nnc([N+](=O)[O-])n2)C(c2cccnc2)C(C#N)=C(N)O1 (configuration not stated)	x	x	x	x	-2	14
COC(=O)/C=c1/s/c(=C(/C#N)C(=O)N2CCCCC2)n(-c2ccccc2)c1=O	x	x	x	x	-5	18
CCN(CC)S(=O)(=O)c1cc(NC(=O)COC(=O)CCc2nc3ccccc3s2)ccc1C	8	0.96	-4.8*	-0.058	-1	18
COC(=O)c1ccc(NC(=O)c2ccccc2SC)cc1	3	0.93	-0.26	3.3*	x	3
CCOC(=O)c1ccc(NC2=CC(=O)C(=O)c3ccccc32)cc1	-3	-4.3*	-0.09	-0.8	3	37
COc1cccc(C(=O)OCCN2CCCCC2)c1	4	-0.49	-9.4*	1.5	x	4
OC(CNCc1ccc(F)cc1)(c1ccc(F)cc1)c1ccc(F)cc1	16	0.31	-4.2*	1.1	x	24
CCC1=Nc2cc(C(=O)NCc3ccco3)ccc2Sc2ccccc21	x	x	x	x	2	14
COC(=O)c1c(C)oc2ccc(N(C(=O)c3ccncc3)S(=O)(=O)c3ccccc3)cc12	1	-2	-4.1*	0.85	x	7
CCOC(=O)c1[nH]c2ccccc2c1CCCN1C(=O)c2ccccc2C1=O	1	-3*	-1.1	0.0045	x	36
CC(C)(C)CC(C)(C)NCC(O)COc1c(F)cc(Br)cc1F (configuration not stated)	20	1.2	-5.7*	-0.07	0	6
O=C(COC(=O)C(Cc1ccccc1)NC(=O)c1ccco1)NC1CC1 (configuration not stated)	6	0.31	1.6	0.84	-1	4
O=C(COn1nnc2ccc(C(F)(F)F)cc21)Nc1c(Cl)cccc1Cl	x	x	x	x	-1	4
O=C(OCn1nnc2ccccc2c1=O)c1cn(-c2ccccc2)nc1-c1cccnc1	14	-4.1*	x	0.34	3	7
COc1ccc(CCNc2oc(-c3ccccc3OC)nc2C#N)cc1OC	4	-0.31	-0.011	4.6*	0	6
C/C=C(\C)C(=O)OC1c2c(ccc3ccc(=O)oc23)OC(C)(C)C1OC(C)=O (configuration not stated)	3	-1.2	-3.2	-0.024	x	12
O=C(CN1CCN(Cc2ccccc2)C1=O)NCc1ccc(Cl)cc1	6	-0.82	-0.54	0.77	-1	5
Cc1ccc(C(=O)c2cc([N+](=O)[O-])ccc2N2CCOCC2)cc1C	x	x	x	x	x	2
